Data as given in ChEMBL document CHEMBL1126622, “2-substituted 1,2-dihydro-3H-dibenz[de,h]isoquinoline-1,3-diones. A new class of antitumor agent” (J Med Chem, 1993).

Legend:
L1210 [1] = test: Tested against L1210 resistant murine leukemia cells by MTT tetrazolium dye assay; assay type: functional, cell-based; settings: Mus musculus
In short: (§1)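 Suspension L1210 cells (drug-sensitive and multidrug-resistant lines), 50 000/well, drug added day 2 from DMSO stock serially diluted in PBS pH 7.4, 10^1–10^-5 μg/mL in half-log steps, final DMSO ≤0.1%; continuous 6-day exposure at 37 °C, 5% CO2; MTT added 4 h, formazan dissolved in DMSO, A570; percent of untreated control; six wells per concentration, IC50s averaged.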

L1210 [2] = test: Tested against L1210 sensitive murine leukemia cells by MTT tetrazolium dye assay; assay type: functional, cell-based; settings: Mus musculus; in short: as §1
OVCAR-3 = test: Tested against OVCAR-3 human ovarian cancer cells by sulforhodamine B (SRB) assay; assay type: functional, cell-based
In short: (§2)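 Adherent UACC375 melanoma and OVCAR3 ovarian cells, SRB assay: plating and dosing as for MTT (50 000/well, 10^1–10^-5 μg/mL half-log, DMSO ≤0.1%), 8-day exposure; fixed with 10% TCA 1 h at 4 °C, stained 30 min with 0.4% SRB in 1% acetic acid, dye dissolved in 10 mM Tris base pH 10.5, OD 564 nm; six wells per concentration, IC50s averaged.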

[3] = Tested against UACC375 human melanoma cancer cells by sulforhodamine B (SRB) assay; assay type: functional, cell-based; settings: Cancer cell lines; in short: as §2
[4] = Tested for in vitro for cardiotoxicity by performing neonatal rat heart myocyte assay method; assay type: functional
In short: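 Neonatal rat heart myocytes exposed to drug for 1 h; cytotoxicity read as cellular ATP/protein ratio relative to untreated controls; IC50 is the 1-h concentration halving this ratio.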

[5] = Average mean for IC50 values in the four cell lines (UACC375,OVCAR3,L1210 sensitive,L1210 resistant); assay type: functional; design: unit not given here
In short: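 Mean of the IC50 values from the four tumor lines: UACC375 and OVCAR3 by SRB (8-day exposure), sensitive and resistant L1210 by MTT (6-day continuous exposure).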

[6] = The quotient of the IC50 is the myocytes divided by the mean IC50 in the four cell lines (UACC375,OVCAR3,L1210 sensitive,L1210 resistant); assay type: ADME; settings: read-out: Toxicity ratio
In short: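 Ratio of the myocyte IC50 (1-h exposure, ATP/protein ratio read-out) to the mean tumor-cell IC50 across the four lines, UACC375 and OVCAR3 by SRB, sensitive and resistant L1210 by MTT.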

[7] = Acid dissociation constant was determined; assay type: ADME
In short: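 Hydrochloride salt (0.165 mmol) dissolved in 0.982 N HCl to give 1 mequiv acid beyond amine protonation; stirred and titrated with 0.926 N NaOH with pH-meter monitoring.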

L1210 [8] = test: Tested for percent increase in life span in L1210 leukemia cells after intraperitoneal dose of 30 mg/kg in mice; assay type: functional; settings: Mus musculus, L1210, ip
In short: (§3)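 Standard NCI protocol: leukemia cells implanted intraperitoneally, with drug given ip on days 1, 5 and 9. Read-out is percent increase in life span, 100 × (treated life span − control life span)/control life span.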

L1210 [9] = test: Tested for percent increase in life span in L1210 leukemia cells after intraperitoneal dose of 45 mg/kg in mice; assay type: functional; settings: Mus musculus, L1210, ip; in short: as §3
B16 [10] = test: Tested for percent tumor growth inhibition in B16 melanoma cells after intraperitoneal dose of 30 mg/kg in mice; settings: Mus musculus, B16, ip; read-out: TGI
COLO 480 = test: Tested against human colon carcinoma COLO 480 cell line in vitro; assay type: functional, cell-based
In short: (§4)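 Human colon carcinoma lines, MTT assay: 50 000 cells/well, drug added day 2 (DMSO stock diluted in PBS pH 7.4, 10^1–10^-5 μg/mL half-log steps, final DMSO ≤0.1%), 6-day exposure at 37 °C, 5% CO2; MTT 4 h, formazan in DMSO read at 570 nm vs untreated control; six wells per concentration, IC50 averaged.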

COLO 205 = test: Tested against human colon carcinoma COLO 205 cell line in vitro; assay type: functional, cell-based; in short: as §4
HCT-15 = test: Tested against human colon carcinoma HCT 15 cell line in vitro; assay type: functional, cell-based; in short: as §4
HT-29 = test: Tested against human colon carcinoma HT 29 cell line in vitro; assay type: functional, cell-based; in short: as §4
L1210 [11] = test: Tested for percent increase in life span in L1210 leukemia cells after intraperitoneal dose of 15 mg/kg in mice; assay type: functional; settings: Mus musculus, L1210, ip; in short: as §3
L1210 [12] = test: Tested for percent increase in life span in L1210 leukemia cells after intraperitoneal dose of 5 mg/kg in mice; assay type: functional; settings: Mus musculus, L1210, ip
In short: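 Standard NCI protocol: leukemia cells implanted intraperitoneally, with drug given ip once daily on days 1–5. Read-out is percent increase in life span, 100 × (treated life span − control life span)/control life span.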

LoVo = test: Tested against human colon carcinoma LoVo cell line in vitro; assay type: functional, cell-based; in short: as §4
B16 [13] = test: Tested for percent tumor growth inhibition in B16 melanoma cells after intraperitoneal dose of 15 mg/kg in mice; settings: Mus musculus, B16, ip; read-out: TGI

SMILES | IC50 (L1210 [1]) | IC50 (L1210 [2]) | IC50 (OVCAR-3) | IC50 [3] | IC50 [4] | Average [5] | selectivity ratio [6] | pKa [7] | ILS at 30 mg/kg (L1210 [8]) | ILS at 45 mg/kg (L1210 [9]) | inhibition in vivo at 30 mg/kg (B16 [10]) | IC50 (COLO 480) | IC50 (COLO 205) | IC50 (HCT-15) | IC50 (HT-29) | ILS at 15 mg/kg (L1210 [11]) | ILS at 5 mg/kg (L1210 [12]) | IC50 (LoVo) | inhibition in vivo at 15 mg/kg (B16 [13])
O=C1c2cccc3cc4ccccc4c(c23)C(=O)N1c1cccnc1 | 554 nM | 544 nM | 1940 nM | 2490 nM | > 25 µM | 1380 | > 20 |  |  |  |  |  |  |  |  |  |  |  | 
O=C1c2cccc3cc4ccccc4c(c23)C(=O)N1Cc1cccnc1 | 2670 nM | 1870 nM | 8020 nM | 11400 nM | > 25 µM | 5983 | > 4 |  |  |  |  |  |  |  |  |  |  |  | 
O=C1c2cccc3cc4ccccc4c(c23)C(=O)N1CCN1CCCC1 | 11.8 nM | 14.5 nM | 66 nM | 39 nM | 0.92 µM | 33 | 28 |  |  |  |  |  |  |  |  |  |  |  | 
O=C1c2cccc3cc4ccccc4c(c23)C(=O)N1N1CC1 | 791 nM | 791 nM | 7910 nM | 2530 nM |  | 3006 |  |  |  |  |  |  |  |  |  |  |  |  | 
O=C1c2cccc3cc4ccccc4c(c23)C(=O)N1CCN1CCOCC1 | 512 nM | 512 nM | 639 nM | 511 nM | > 25 µM | 544 | > 50 |  |  |  |  |  |  |  |  |  |  |  | 
CN(C)CCCN1C(=O)c2cccc3cc4ccccc4c(c23)C1=O | 82 nM | 54 nM | 462 nM | 245 nM | 11.4 µM | 211 | 113 | 7.3 |  |  |  |  |  |  |  |  |  |  | 
CCN1CCCC(N2C(=O)c3cccc4cc5ccccc5c(c34)C2=O)C1 (stereo not drawn) | 609 nM | 635 nM | 1180 nM | 1650 nM | 8.76 µM | 1020 | 8.3 |  |  |  |  |  |  |  |  |  |  |  | 
O=C1c2cccc3cc4ccccc4c(c23)C(=O)N1CCN1CCNCC1 | 463 nM | 174 nM | 1970 nM | 463 nM | 6.71 µM | 767 | 8.8 |  |  |  |  |  |  |  |  |  |  |  | 
CCN1CCCC1CN1C(=O)c2cccc3cc4ccccc4c(c23)C1=O (stereo not drawn) | 55 nM | 36 nM | 214 nM | 119 nM | 15.2 µM | 106 | 143 |  |  |  |  |  |  |  |  |  |  |  | 
O=C1c2cccc3cc4ccccc4c(c23)C(=O)N1Cc1ccccn1 | 26700 nM | 26700 nM | 17400 nM | 12000 nM | > 25 µM | 20722 | > 1 |  |  |  |  |  |  |  |  |  |  |  | 
CN1CCCC1CCN1C(=O)c2cccc3cc4ccccc4c(c23)C1=O (stereo not drawn) | 56 nM | 51 nM | 203 nM | 190 nM | 7.08 µM | 125 | 57 |  |  |  |  |  |  |  |  |  |  |  | 
O=C1c2cccc3cc4ccccc4c(c23)C(=O)N1CCN1CCCCC1 | 51 nM | 51 nM | 89 nM | 178 nM | 10.4 µM | 92 | 13 |  |  |  |  |  |  |  |  |  |  |  | 
O=C1c2cccc3cc4ccccc4c(c23)C(=O)N1CCNCCO | 41 nM | 18 nM | 81 nM | 67 nM | 0.943 µM | 52 | 18 |  |  |  |  |  |  |  |  |  |  |  | 
O=C1c2cccc3cc4ccccc4c(c23)C(=O)N1CCc1ccccn1 | 15500 nM | 6440 nM | 3870 nM | 6440 nM | > 25 µM | 8054 | > 3 | 5.4 |  |  |  |  |  |  |  |  |  |  | 
CN(C)c1ccc(N2C(=O)c3cccc4cc5ccccc5c(c34)C2=O)cc1 | 1790 nM | 187 nM | 16200 nM | 4980 nM | 37.3 µM | 4537 | 8 |  |  |  |  |  |  |  |  |  |  |  | 
O=C1c2cccc3cc4ccccc4c(c23)C(=O)N1CCCN(CCO)CCO | 142 nM | 76 nM | 163 nM | 217 nM | 8.91 µM | 150 | 60 |  |  |  |  |  |  |  |  |  |  |  | 
CNCCN1C(=O)c2cccc3cc4ccccc4c(c23)C1=O | 20.6 nM | 10 nM | 44 nM | 59 nM | 7.06 µM | 33 | 211 |  |  |  |  |  |  |  |  |  |  |  | 
O=C1c2cccc3cc4ccccc4c(c23)C(=O)N1c1ncc[nH]1 | 148 nM | 207 nM | 2430 nM | 1620 nM |  | 1103 |  |  |  |  |  |  |  |  |  |  |  |  | 
CN(C)CCN1C(=O)c2cccc3cc(N)cc(c23)C1=O [AMONAFIDE] | 625 nM | 625 nM | 2180 nM | 2030 nM | 48.4 µM | 1365 | 36 | 7.3 | 45% | 87.5% | 23% |  |  |  |  |  |  |  | 
CN(C)CCN1C(=O)c2cccc3cc4ccccc4c(c23)C1=O [AZONAFIDE] | 7 nM | 7 nM | 57 nM | 71 nM | 1.98 µM | 36 | 56 | 7.3 | 62.5% | 79% |  | 3 nM | 36 nM | 8 nM | 63 nM | 25% | 90% | 6 nM | 74%
